Reference: ChEMBL document CHEMBL1149316, “Bioisosteric modifications of 2-arylureidobenzoic acids: selective noncompetitive antagonists for the homomeric kainate receptor subtype GluR5” (J Med Chem, 2004)
Active and inactive are the calls of the source. The calls are words filed in the database; no cut-off is given here.

Key:
[1] = biological target: T1, Glutamate receptor ionotropic, kainate 1 (Homo sapiens, UniProt P39086); assay: Antagonist activity at human homomeric GluR5 expressed in HEK293 cells assessed as inhibition of intracellular calcium concentration by FLIPR assay; type: functional, cell-based
Glutamate receptor 1 = Glutamate receptor 1 (Rattus norvegicus, UniProt P19490); assay: Antagonist activity at rat homomeric recombinant GluR1 expressed in HEK293 cells assessed as inhibition of intracellular calcium concentration by FLIPR assay; type: functional, cell-based
Method in brief: (§1)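 AMPA-subunit HEK293 lines were grown with 100 μg/mL SPD 502 in the medium. Cells were loaded with 2 μM Fluo-4-AM for 30 min at room temperature and washed into Na⁺-free Ringer at pH 7.4. All solutions contained 100 μM cyclothiazide. Test compound was preincubated 1.5 min before 25 μM Glu (final) was added. The Ca²⁺ rise was read by FLIPR at room temperature. Solvent (EtOH or DMSO) was ≤1.0%.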

Glutamate receptor 3 = Glutamate receptor 3 (Rattus norvegicus, UniProt P19492); assay: Antagonist activity at rat homomeric recombinant GluR3 expressed in HEK293 cells assessed as inhibition of intracellular calcium concentration by FLIPR assay; type: functional, cell-based; method in brief: as §1
Glutamate receptor 4 = Glutamate receptor 4 (Rattus norvegicus, UniProt P19493); assay: Antagonist activity at rat homomeric recombinant GluR4 expressed in HEK293 cells assessed as inhibition of intracellular calcium concentration by FLIPR assay; type: functional, cell-based; method in brief: as §1
[2] = biological target: Glutamate receptor 1 (Rattus norvegicus) (UniProt P19490); assay: Antagonist activity at rat homomeric recombinant GluR1 expressed in HEK293 cells assessed as inhibition of intracellular calcium concentration at 30 uM by FLIPR assay; type: functional, cell-based; method in brief: as §1
[3] = biological target: Glutamate receptor 2 (Rattus norvegicus) (UniProt P19491); assay: Antagonist activity at rat homomeric recombinant GluR2 expressed in HEK293 cells assessed as inhibition of intracellular calcium concentration at 30 uM by FLIPR assay; type: functional, cell-based; method in brief: as §1
[4] = biological target: Glutamate receptor 3 (Rattus norvegicus) (UniProt P19492); assay: Antagonist activity at rat homomeric recombinant GluR3 expressed in HEK293 cells assessed as inhibition of intracellular calcium concentration at 30 uM by FLIPR assay; type: functional, cell-based; method in brief: as §1
[5] = biological target: Glutamate receptor 4 (Rattus norvegicus) (UniProt P19493); assay: Antagonist activity at rat homomeric recombinant GluR4 expressed in HEK293 cells assessed as inhibition of intracellular calcium concentration at 30 uM by FLIPR assay; type: functional, cell-based; method in brief: as §1
Mus musculus = assay: Effect on ATPA-induced rigidity in mouse dosed intravenously 30 mins before ATPA administration; type: functional; settings: iv
Method in brief: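 Female NMRI mice (20–25 g) received test substance iv (n = 8 per dose) 30 min before iv ATPA at 30 mg/kg. ATPA was given at 3 mg/mL in saline, pH 7. Rigidity was scored 30 min after ATPA as loss of righting and lack of movement on a 45° grid. Results were taken as the percent of mice rigid, and ED50 was derived.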

Glutamate receptor 2 = Glutamate receptor 2 (Rattus norvegicus, UniProt P19491); assay: Antagonist activity at rat homomeric recombinant GluR2 expressed in HEK293 cells assessed as inhibition of intracellular calcium concentration by FLIPR assay; type: functional, cell-based
Method in brief: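 Cells were loaded with 2 μM Fluo-4-AM for 30 min at room temperature and washed into Na⁺-free Ringer at pH 7.4. All solutions contained 100 μM cyclothiazide. The Ca²⁺ rise was read by FLIPR at room temperature. Solvent (EtOH or DMSO) was ≤1.0%.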

[6] = biological target: Glutamate receptor ionotropic, kainate 2 (Homo sapiens, UniProt Q13002); assay: Antagonist activity at human homomeric GluR6 expressed in HEK293 cells assessed as inhibition of intracellular calcium concentration by FLIPR assay; type: functional, cell-based
Method in brief: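 Stably transfected HEK293 cells were grown in DMEM with 10% FCS at 37 °C. Cells were plated on PEI-coated plates 24 h before loading with 2 μM Fluo-4-AM for 60 min at room temperature, then washed into Na⁺-free Ringer at pH 7.4. Test compound was preincubated 1.5 min, then 0.2 μM domoic acid (final) was added. The Ca²⁺ rise was read by FLIPR (ex 488 nm, em 510–570 nm). IC50 reported.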

[7] = biological target: T1, Glutamate receptor ionotropic, kainate 1; assay: Displacement of [3HATPA from human recombinant GluR5
Method in brief: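 GluR5 HEK293 membranes were washed in 50 mM Tris-HCl (pH 7.1) at 0–4 °C and centrifuged at 27000g. 46–84 μg protein was incubated with 3 nM [³H]ATPA for 60 min at 2 °C. Nonspecific binding was defined with 0.6 mM Glu. Binding was stopped by rapid filtration and counted by liquid scintillation. Compounds were tested at 3–30 μM.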

Chain of Glutamate receptor 2 (Rattus norvegicus) (P19491 whole entry): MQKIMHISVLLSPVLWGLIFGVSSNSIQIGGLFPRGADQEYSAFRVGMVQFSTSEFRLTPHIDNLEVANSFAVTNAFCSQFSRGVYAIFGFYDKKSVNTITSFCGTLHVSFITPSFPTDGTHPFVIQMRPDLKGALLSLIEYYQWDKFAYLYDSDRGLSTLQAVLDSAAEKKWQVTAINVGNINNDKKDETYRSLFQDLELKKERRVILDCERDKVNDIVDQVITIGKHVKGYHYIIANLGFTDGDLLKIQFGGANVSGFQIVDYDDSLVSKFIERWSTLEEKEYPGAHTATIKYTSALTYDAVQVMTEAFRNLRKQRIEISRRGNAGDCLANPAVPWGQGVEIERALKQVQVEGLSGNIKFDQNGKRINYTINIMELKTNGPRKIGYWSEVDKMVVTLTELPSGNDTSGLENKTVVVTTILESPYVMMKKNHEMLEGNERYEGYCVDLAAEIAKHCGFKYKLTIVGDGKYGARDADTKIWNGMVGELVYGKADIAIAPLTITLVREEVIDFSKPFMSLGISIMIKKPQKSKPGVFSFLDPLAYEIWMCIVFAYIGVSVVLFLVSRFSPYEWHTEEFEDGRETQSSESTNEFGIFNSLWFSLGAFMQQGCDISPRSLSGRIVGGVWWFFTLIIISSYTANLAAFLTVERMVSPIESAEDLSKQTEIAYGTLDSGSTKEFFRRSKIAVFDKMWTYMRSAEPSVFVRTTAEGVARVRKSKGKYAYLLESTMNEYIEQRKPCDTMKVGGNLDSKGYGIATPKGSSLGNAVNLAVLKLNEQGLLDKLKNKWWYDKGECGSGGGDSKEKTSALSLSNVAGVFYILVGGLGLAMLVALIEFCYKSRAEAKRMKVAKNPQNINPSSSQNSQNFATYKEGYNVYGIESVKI
Chain of Glutamate receptor 2 (P19491 whole entry): as above
Chain of Glutamate receptor 1 (P19490 whole entry): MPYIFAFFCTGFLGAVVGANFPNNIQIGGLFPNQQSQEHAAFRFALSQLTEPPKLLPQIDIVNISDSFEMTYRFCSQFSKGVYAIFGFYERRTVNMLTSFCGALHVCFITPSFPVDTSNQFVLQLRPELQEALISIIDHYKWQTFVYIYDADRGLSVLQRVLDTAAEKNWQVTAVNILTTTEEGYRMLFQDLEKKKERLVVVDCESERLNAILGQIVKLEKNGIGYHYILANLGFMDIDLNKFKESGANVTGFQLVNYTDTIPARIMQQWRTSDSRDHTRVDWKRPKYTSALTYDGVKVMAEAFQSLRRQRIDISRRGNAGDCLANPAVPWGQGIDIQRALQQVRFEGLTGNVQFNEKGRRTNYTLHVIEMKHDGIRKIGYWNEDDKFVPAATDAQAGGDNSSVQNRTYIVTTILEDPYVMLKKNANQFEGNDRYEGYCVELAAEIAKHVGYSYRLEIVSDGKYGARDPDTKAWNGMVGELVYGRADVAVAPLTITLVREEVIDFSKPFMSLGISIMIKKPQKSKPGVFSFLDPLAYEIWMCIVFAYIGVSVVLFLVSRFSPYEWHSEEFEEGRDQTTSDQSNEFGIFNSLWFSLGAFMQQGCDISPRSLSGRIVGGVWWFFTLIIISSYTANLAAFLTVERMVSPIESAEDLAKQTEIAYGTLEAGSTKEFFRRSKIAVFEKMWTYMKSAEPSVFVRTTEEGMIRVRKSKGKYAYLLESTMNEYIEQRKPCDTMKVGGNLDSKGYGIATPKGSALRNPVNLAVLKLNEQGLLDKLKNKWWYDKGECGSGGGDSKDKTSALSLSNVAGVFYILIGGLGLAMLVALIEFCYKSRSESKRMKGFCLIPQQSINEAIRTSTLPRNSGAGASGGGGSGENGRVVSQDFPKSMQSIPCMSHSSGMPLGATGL
Chain of Glutamate receptor 1 (Rattus norvegicus) (P19490 whole entry): as above
Chain of Glutamate receptor 3 (P19492 whole entry): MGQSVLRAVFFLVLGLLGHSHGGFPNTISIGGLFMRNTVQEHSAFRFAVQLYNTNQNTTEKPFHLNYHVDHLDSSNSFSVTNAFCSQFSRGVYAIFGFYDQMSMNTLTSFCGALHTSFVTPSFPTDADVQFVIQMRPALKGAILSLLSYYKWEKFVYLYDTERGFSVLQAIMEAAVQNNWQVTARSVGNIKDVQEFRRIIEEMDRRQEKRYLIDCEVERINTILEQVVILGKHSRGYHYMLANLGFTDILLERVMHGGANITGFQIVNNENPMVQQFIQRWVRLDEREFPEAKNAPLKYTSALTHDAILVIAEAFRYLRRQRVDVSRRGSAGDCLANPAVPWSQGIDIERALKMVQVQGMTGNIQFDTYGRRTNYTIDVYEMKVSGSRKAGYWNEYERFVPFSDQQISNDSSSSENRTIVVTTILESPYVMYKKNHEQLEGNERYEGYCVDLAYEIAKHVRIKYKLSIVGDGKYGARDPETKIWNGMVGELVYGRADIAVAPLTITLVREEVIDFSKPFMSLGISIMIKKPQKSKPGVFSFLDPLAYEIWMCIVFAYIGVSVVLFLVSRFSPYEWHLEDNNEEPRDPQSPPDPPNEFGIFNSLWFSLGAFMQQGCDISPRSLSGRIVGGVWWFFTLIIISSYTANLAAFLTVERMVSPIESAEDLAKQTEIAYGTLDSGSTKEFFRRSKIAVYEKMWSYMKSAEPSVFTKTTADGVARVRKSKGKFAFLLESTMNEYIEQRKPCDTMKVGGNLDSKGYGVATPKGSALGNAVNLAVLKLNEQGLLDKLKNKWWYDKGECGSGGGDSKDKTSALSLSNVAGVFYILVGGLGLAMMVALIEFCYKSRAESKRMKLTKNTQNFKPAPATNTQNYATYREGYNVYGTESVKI
Chain of Glutamate receptor 3 (Rattus norvegicus) (P19492 whole entry): as above
Chain of Glutamate receptor 4 (Rattus norvegicus) (P19493 whole entry): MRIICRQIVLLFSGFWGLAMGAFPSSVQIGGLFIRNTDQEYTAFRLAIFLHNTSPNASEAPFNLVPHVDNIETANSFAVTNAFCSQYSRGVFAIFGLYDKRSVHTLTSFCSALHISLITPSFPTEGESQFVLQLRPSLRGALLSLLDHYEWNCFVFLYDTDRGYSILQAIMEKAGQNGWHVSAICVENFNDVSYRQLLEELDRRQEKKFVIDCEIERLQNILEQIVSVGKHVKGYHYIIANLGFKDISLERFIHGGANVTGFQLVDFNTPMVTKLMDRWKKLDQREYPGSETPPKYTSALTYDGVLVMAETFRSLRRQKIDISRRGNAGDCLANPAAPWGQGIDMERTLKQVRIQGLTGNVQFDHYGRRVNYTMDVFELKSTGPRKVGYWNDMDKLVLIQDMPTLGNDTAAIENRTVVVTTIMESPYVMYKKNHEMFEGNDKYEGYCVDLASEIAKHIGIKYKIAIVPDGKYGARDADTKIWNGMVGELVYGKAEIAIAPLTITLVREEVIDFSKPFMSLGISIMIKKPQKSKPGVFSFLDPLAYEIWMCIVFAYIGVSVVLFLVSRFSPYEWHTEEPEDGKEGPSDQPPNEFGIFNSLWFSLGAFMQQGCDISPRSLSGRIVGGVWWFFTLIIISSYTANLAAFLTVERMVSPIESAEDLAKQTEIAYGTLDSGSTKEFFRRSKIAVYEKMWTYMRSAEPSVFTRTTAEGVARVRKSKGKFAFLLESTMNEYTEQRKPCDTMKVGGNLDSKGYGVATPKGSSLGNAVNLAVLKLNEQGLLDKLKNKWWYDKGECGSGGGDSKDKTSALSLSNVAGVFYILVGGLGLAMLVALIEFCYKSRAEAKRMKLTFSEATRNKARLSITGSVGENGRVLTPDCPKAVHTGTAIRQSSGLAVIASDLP
Chain of Glutamate receptor 4 (P19493 whole entry): as above
Chain of Glutamate receptor ionotropic, kainate 2 (Q13002 whole entry): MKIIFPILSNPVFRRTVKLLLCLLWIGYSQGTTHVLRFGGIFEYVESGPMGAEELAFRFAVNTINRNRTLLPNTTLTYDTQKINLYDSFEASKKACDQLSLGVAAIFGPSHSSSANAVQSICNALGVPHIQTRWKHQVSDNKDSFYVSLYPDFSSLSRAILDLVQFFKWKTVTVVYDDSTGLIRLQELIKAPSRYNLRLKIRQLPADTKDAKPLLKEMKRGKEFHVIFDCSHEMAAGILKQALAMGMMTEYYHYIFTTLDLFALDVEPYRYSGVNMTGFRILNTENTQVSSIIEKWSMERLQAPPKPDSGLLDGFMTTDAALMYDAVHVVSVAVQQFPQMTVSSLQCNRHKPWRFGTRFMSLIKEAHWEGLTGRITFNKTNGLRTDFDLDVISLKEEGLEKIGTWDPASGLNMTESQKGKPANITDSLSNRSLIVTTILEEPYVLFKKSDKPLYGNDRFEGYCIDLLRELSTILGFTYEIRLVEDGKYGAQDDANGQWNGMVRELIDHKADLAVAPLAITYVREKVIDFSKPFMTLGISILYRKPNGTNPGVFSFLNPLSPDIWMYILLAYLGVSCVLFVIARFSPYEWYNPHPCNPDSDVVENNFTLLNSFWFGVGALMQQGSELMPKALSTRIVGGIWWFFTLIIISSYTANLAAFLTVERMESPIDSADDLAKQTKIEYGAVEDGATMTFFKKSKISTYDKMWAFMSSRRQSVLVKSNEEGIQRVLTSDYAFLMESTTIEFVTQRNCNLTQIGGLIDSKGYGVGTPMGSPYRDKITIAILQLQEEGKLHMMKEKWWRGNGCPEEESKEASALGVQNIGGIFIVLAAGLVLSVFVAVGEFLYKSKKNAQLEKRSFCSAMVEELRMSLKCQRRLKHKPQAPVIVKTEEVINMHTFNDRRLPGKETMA

## O=C(Nc1cccc(C(F)(F)F)c1)Nc1cc(Cl)ccc1[N+](=O)[O-]
[1]
  IC50: > 3 µM

## O=C(O)c1ccc(Cl)cc1Nc1c(Nc2cccc(Br)c2)c(=O)c1=O
[1]
  IC50: > 30 µM

## N#Cc1ccc(Cl)cc1NC(=O)Nc1cccc(C(F)(F)F)c1
[1]
  IC50: > 3 µM

## O=C(Nc1ccc2ccccc2c1)Nc1cc(Cl)ccc1C(=O)O
Glutamate receptor 1
  IC50: > 100 µM
Glutamate receptor 3
  IC50: > 100 µM
Glutamate receptor 4
  IC50: > 100 µM
[2]
  Activity: inactive
[3]
  Activity: inactive
[4]
  Activity: inactive
[5]
  Activity: inactive
Mus musculus
  ED50: > 30 mg/kg

## O=C(O)CCc1ccc(Cl)cc1NC(=O)Nc1cccc(Br)c1
[1]
  IC50: > 30 µM

## O=C(Nc1cccc(Br)c1)Oc1cc(Cl)ccc1C(=O)O
[1]
  IC50: > 30 µM

## O=C(Nc1cccc(Br)c1)Nc1cc(Cl)ccc1[N+](=O)[O-]
[1]
  IC50: > 3 µM

## O=C(Nc1cccc(C(F)(F)F)c1)Nc1cc(Cl)ccc1CO
[1]
  IC50: > 10 µM

## Nc1ccc(Cl)cc1NC(=O)Nc1cccc(C(F)(F)F)c1
[1]
  IC50: > 30 µM

## O=C(Nc1cccc(Br)c1)Nc1cc(Cl)ccc1C(=O)O
Glutamate receptor 1
  IC50: > 100 µM
Glutamate receptor 2
  IC50: > 100 µM
Glutamate receptor 3
  IC50: > 100 µM
Glutamate receptor 4
  IC50: > 100 µM
[2]
  Activity: inactive
[3]
  Activity: inactive
[4]
  Activity: inactive
[5]
  Activity: inactive

## COC(=O)c1ccc(Cl)cc1NC(=O)Nc1cccc(Br)c1
[1]
  IC50: > 30 µM

## O=C(O)Cc1ccc(Cl)cc1NC(=O)Nc1cccc(Br)c1
Glutamate receptor 1
  IC50: > 100 µM
Glutamate receptor 2
  IC50: > 100 µM
Glutamate receptor 3
  IC50: > 100 µM
Glutamate receptor 4
  IC50: > 100 µM
[1]
  IC50: 3.6 µM
[6]
  IC50: > 50 µM
[7]
  IC50: > 30 µM
[2]
  Activity: inactive
[3]
  Activity: inactive
[4]
  Activity: inactive
[5]
  Activity: inactive
Mus musculus
  ED50: > 30 mg/kg

## O=C(Nc1cccc(Br)c1)Nc1cc(Cl)ccc1-c1nc(=O)o[nH]1
Glutamate receptor 1
  IC50: > 100 µM
Glutamate receptor 2
  IC50: > 100 µM
Glutamate receptor 3
  IC50: > 100 µM
Glutamate receptor 4
  IC50: > 100 µM
[1]
  IC50: 4.6 µM
[6]
  IC50: > 30 µM
[7]
  IC50: > 30 µM
[2]
  Activity: inactive
[3]
  Activity: inactive
[4]
  Activity: inactive
[5]
  Activity: inactive
Mus musculus
  ED50: > 100 mg/kg

## O=C(Nc1cccc(Br)c1)Nc1cc(Cl)ccc1S(=O)(=O)O
Glutamate receptor 1
  IC50: > 100 µM
Glutamate receptor 2
  IC50: > 100 µM
Glutamate receptor 3
  IC50: > 100 µM
Glutamate receptor 4
  IC50: > 100 µM
[1]
  IC50: 1.5 µM
[6]
  IC50: 37 µM
[7]
  IC50: > 30 µM
Mus musculus
  ED50: 29 mg/kg

## O=C(Nc1cccc(Br)c1)n1[nH]c(=O)c2ccc(Cl)cc21
[1]
  IC50: > 50 µM

## O=C(Nc1cccc(C(F)(F)F)c1)Nc1cc(Cl)ccc1O
[1]
  IC50: > 30 µM

## O=C(Nc1cccc(Br)c1)Nc1cc(Cl)ccc1-c1nnn[nH]1
Glutamate receptor 1
  IC50: > 100 µM
Glutamate receptor 2
  IC50: > 100 µM
Glutamate receptor 3
  IC50: > 100 µM
Glutamate receptor 4
  IC50: > 100 µM
[1]
  IC50: 2 µM
[6]
  IC50: > 10 µM
[7]
  IC50: > 30 µM
[2]
  Activity: inactive
[3]
  Activity: inactive
[4]
  Activity: inactive
[5]
  Activity: inactive
Mus musculus
  ED50: 5.5 mg/kg
